In the library only some 2.5% were active in any assay of this set; here they are far more common.
SENP6 inh = SENP6 protease inhibition; Q9GZR1; Recombinant SENP6 catalytic domain, aminoluciferin luminescence; inhibition, % at 10 µM; 330,000 compounds, 1.8% hits; AID 2599;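 active means inhibition above about 50% at the single tested dose, limit read from the data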;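 further: plate controls were DMSO wells with enzyme for no effect and DMSO wells lacking enzyme for full effect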
SENP8 block-1 = blocks the human protease SENP8. Q96LD8. purified SENP8, Z-RLRGG-aminoluciferin cleavage, luminescence. inhibition, % at 10 µM. 330,000 compounds, 1.2% hits. AID 2540; in the data active means inhibition above about 50%
SENP7 block = blocks the human protease SENP7. Q9BQF6. recombinant SENP7, Z-RLRGG-aminoluciferin luminescence, 40 min. inhibition, % at 5 µM. 330,000 compounds, 1.5% hits;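 active means inhibition above about 50% at the single test dose, limit read from the data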;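 further: plate controls were DMSO with enzyme for no effect and no enzyme buffer wells for full effect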
Target sequence (Q9BQF6 706-1050 limits assumed): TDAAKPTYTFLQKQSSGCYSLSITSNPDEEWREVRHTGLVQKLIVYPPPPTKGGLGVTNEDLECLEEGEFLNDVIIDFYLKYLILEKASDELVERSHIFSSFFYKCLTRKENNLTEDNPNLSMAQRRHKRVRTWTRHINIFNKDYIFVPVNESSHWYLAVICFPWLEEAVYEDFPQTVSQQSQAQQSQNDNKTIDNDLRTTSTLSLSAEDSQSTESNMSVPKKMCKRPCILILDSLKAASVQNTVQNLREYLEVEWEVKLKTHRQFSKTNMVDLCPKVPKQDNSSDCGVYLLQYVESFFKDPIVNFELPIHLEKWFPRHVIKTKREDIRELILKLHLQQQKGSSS
SENP1 inh = blocks the human SENP1 SUMO protease catalytic domain; inhibition, % at 10 µM; recombinant SENP1 catalytic domain, CyPet-SUMO1-YPet FRET cleavage; Q9P0U3; 360,000 compounds, 0.21% hits;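 active means inhibition at least 30% at 10 µM, raw YFP signal under a set limit, fluorescence ratio 0.5 to 1.5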;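 further: 0% = enzyme with DMSO and 100% = no enzyme wells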
Target sequence (Q9P0U3 419-644 limits assumed): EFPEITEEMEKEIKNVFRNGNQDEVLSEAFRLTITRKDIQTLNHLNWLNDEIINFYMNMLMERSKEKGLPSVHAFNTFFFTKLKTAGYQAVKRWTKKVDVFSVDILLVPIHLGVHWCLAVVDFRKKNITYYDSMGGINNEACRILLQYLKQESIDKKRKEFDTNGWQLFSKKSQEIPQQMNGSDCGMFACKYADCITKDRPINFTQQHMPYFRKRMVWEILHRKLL
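Assay system – human recombinant His6-tagged SENP1 catalytic domain enzyme · Input – SENP1 enzyme, 20 pM final · Buffer or medium – Tris pH 8 buffer plus EDTA, NaCl, BME, BSA, NP40, catalase · Schedule – 50 min reaction at room temperature · Technique – FRET read of cyan and yellow fluorescence · Control set – no-enzyme wells low, DMSO-plus-enzyme wells high control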
SENP8 block-2 = SENP8 (human) protease inhibition; Q96LD8; recombinant SENP8, Nedd8 substrate fluorescence; inhibition, % at 20 µM; 360,000 compounds, 0.64% hits; AID 602440; in the data active means inhibition mostly above about 40%, no sharp cut-off; inactive means mostly below about 27%
SENP8 conf = SENP8 (human) inhibition, single concentration confirmation; inhibition, % at 25 µM; 1,400 compounds, 15% hits; purified SENP8, Nedd8-AMC/pro-Nedd8 cleavage fluorescence, 30 min; AID 624319; shares compounds with SENP8 block-2; in the data active means inhibition mostly above about 39%, no sharp cut-off; inactive means mostly below about 34%
The depositor's hits bear a star; i = inactive; · = no result given; ! = a repeat was not active.

SMILES	SENP6 inh	SENP8 block-1	SENP7 block	SENP1 inh	SENP8 block-2	SENP8 conf
Cc1ccc(S(=O)(=O)N2CC3=C(C2)C2CC2(C)C3)cc1 (centres undefined)	·	·	·	0	10	·
COc1ccc(N2C(=O)Cc3ccccc3C2=O)cc1	39	8	19	-8	84*	38
CC(=O)NC(CCCN1C(=O)c2ccccc2C1=O)c1nnn(C)n1 (centres undefined)	-8	2	2	0	24	·
COC(=O)[C@@H](N)Cc1ccc(O)cc1	-14	-10	-15	·	·	·
CC(=O)Nc1cc2c(cc1Br)OCCO2	-7	-7	-7	0	47*	-6
Cc1ncsc1CCC(=O)N1CCCC(C(=O)c2ccc3c(c2)OCO3)C1 (centres undefined)	-10	-1	1	3	-14	·
O=C(Nc1ccccc1Cl)Nc1ccccc1Cl	-8	-8	4	0	8	·
O=C(NCC1CCCO1)C(=O)NCC1CCCN1S(=O)(=O)c1ccccc1 (centres undefined)	-4	5	3	-3	18	·
N#CC(CC(=O)c1ccc(F)cc1)c1ccc2c(c1)OCO2 (centres undefined)	5	2	-6	-1	10	·
CC(NC(=O)Nc1ccc(O)cc1)(C(F)(F)F)C(F)(F)F	-12	-1	9	0	78*	18
Cc1cc(C)cc(NC(=O)CN(C)S(=O)(=O)c2cnc[nH]2)c1	0	-6	1	-1	42*	-5
CC(=O)N(O)CCCCCNC(=O)CCC(=O)N(O)CCCCCNC(=O)CCC(=O)N(O)CCCCCN	-2	1	4	2	50*!	19
Cc1nc2c(C(=O)Nc3ccc(N4CCCC(O)C4)cc3)snc2c(=O)[nH]1 (centres undefined)	-2	-1	-5	3	57*	-4
O=C(O)c1ccc(CNC(=O)C23CC4CC(CC(C4)C2)C3)cc1	-19	-9	-9	-1	10	·
C[N+](C)(C)C[C@H](O)CC(=O)[O-]	-8	2	-3	-1	45*	14
CCCCc1nnc(NC(=O)Cn2cnc3ccccc3c2=O)s1	-6	3	-9	-1	14	·
Nc1nc(NCCOCCO)nc(NC2CCCCC2)c1[N+](=O)[O-]	0	-1	0	-2	47*	-1
CS(=O)(=O)c1ccc2nc(NC(=O)c3ccco3)sc2c1	24	23	26	-1	-236	·
O=C(O)c1ncsc1-c1ccccc1	-12	-3	-3	1	43*	23
[O-][n+]1c2ccccc2c2n1CCN1CCOC21c1ccc(Cl)cc1 (centres undefined)	10	3	-3	-30	0	·
COc1ccc(NCc2nnc(SCC(=O)Nc3ccccc3OC)o2)cc1	-4	2	-7	1	46*	37
Cc1ccc(-c2noc(CCC(=O)NC3CC3)n2)cc1	-13	2	8	0	3	·
COC(=O)c1ccccc1-c1ccc(C(c2c(C)[nH][nH]c2=O)c2c(C)[nH][nH]c2=O)o1	27	20	12	1	50*	42*
CNc1cc([N+](=O)[O-])ccc1N/C=C/C(=O)c1cccs1	9	-10	-11	17	42*	19
CC1=CCC2C(=O)N(c3ccc4ccccc4n3)C(=O)C2C1 (centres undefined)	7	-5	6	-2	-10	·
SMILES	SENP6 inh	SENP8 block-1	SENP7 block	SENP1 inh	SENP8 block-2	SENP8 conf
C[C@@H]1CN(Cc2nc(-c3cccs3)no2)C[C@H](C)O1	1	-11	-13	-1	42*	-6
Cc1c(C(=O)N2CCNCC2)oc2ccccc12	5	-3	2	4	10	·
Cc1ccc(NC(=O)COC(=O)c2ccc(Cl)nc2)cc1S(=O)(=O)N1CCCCC1	-4	-4	6	-1	-9	·
Cc1cccc(C(=O)Nc2ccc(O)cc2)c1	12	-17	3	0	24	·
COC(=O)C(N)CCCCN (centres undefined)	-8	5	5	2	43*	5
N#Cc1ncc(C(F)(F)F)cc1Sc1ccc(N)cc1	-11	4	5	3	45*	24
CC(C)N1CCN(c2ccncc2S(=O)(=O)N2CCN(C)CC2)CC1	·	·	·	1	10	·
CCCN=C(C)c1c(-c2ccccc2)[nH]n(-c2nc3ccccc3s2)c1=O	0	-1	0	2	13	·
O=C(Cn1ccc(NC(=O)OCc2ccccc2)nc1=O)NCc1ccc2c(c1)OCO2	4	2	4	2	0	·
Cc1ccc(-n2c(=O)cc(N3CCCCCC3)[nH]c2=O)cc1	-19	-6	6	2	45*	14
CCCCN1C2=C(C(=O)CC(C)(C)C2)C(c2ccccc2)C2=C1c1ccccc1C2=O (centres undefined)	-4	0	18	1	54*	13
COc1ccc(CNC(=O)Cn2ccc(N)nc2=O)cc1	-21	-9	-6	1	45*	9
O=S(=O)(c1ccccc1)N1CCN(S(=O)(=O)c2ccccc2)C1	-4	-3	-4	-1	41*	13
Cc1ccc(NC(=S)NNC(=O)c2cn(C)nc2C)cc1	5	1	0	2	43*	12
CCOc1ccc(N/C=C/C(=O)c2ccc(C)cc2)c([N+](=O)[O-])c1	-13	-7	-7	11	43*	19
CC1CN(c2ccc([N+](=O)[O-])c(NCCOc3ccccc3)c2)CC(C)N1 (centres undefined)	-15	1	1	1	38*	6
CC(C)c1noc2ncc(C(=O)c3cc(Cl)cc(Cl)c3O)cc12	-3	-6	2	18	46*	18
COc1ccccc1N1C(=O)C2C(c3ccc(F)cc3)NN(C(=O)c3ccc(C)cc3)C2C1=O (centres undefined)	-13	-1	6	3	44*	21
CSc1ncc(C(=O)Nc2ccccc2)cn1	1	-8	0	2	8	·
O=[N+]([O-])c1ccc(N2CCCCC2)cc1NCCOc1ccccc1	-3	-10	-2	2	40*	20
COc1ccc(-c2nc[nH]c2[N+](=O)[O-])cc1	-6	1	-7	2	49*	17
COc1cc(OC)cc(C(=O)NNC(=S)NC2CC2)c1	-8	5	-1	3	11	·
CC1CN(c2ccc([N+](=O)[O-])c(NCCOc3ccc(Cl)cc3)c2)CC(C)N1 (centres undefined)	2	-6	-1	2	46*	16
CCN(C(C)=O)c1cnc(C=NNC(N)=S)c2ccccc12	·	·	·	0	-48	·

Compound activity as filed in PubChem.
